ChEMBL document CHEMBL3286180, “Efficacious inhaled PDE4 inhibitors with low emetic potential and long duration of action for the treatment of COPD” (J Med Chem, 2014)
Converted amounts (≈) assume the structure as drawn. The source made the active and inactive calls. The rule behind the calls is not given here.

Tests used:
[1] = molecular target: 3',5'-cyclic-AMP phosphodiesterase 4B (Homo sapiens, UniProt Q07343); experiment: Inhibition of human recombinant PDE4B using [3H]cAMP by packard topcount scintillation counting analysis
[2] = Aqueous solubility of the compound at pH 7.4; type: physicochemical; conditions: aqueous medium
[3] = Fraction unbound in human plasma; type: ADME, cell-free
[4] = Lipophilicity, log D of the compound; type: physicochemical; conditions: octanol/water
[5] = system: PBMC; experiment: Antiinflammatory activity in human PBMC assessed as inhibition of LPS-induced TNFalpha production after 20 hrs by fluorescence linked immunosorbant assay; type: functional, cell-based
[6] = system: Rattus norvegicus; experiment: Antiinflammatory activity in Sprague-Dawley rat assessed as inhibition of LPS-induced bronchoalveolar lavage neutrophils at 0.03 mg/ml, inhalation administered as nebulized suspension; type: functional, organism-based
Summary of the method: (§1)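 Rats were given the compound as an aqueous nebulized aerosol by nose-only inhalation 30 min before LPS challenge. Dose is expressed as mg/mL nebulizer concentration. Lung neutrophilia was the readout, and terminal lung concentration (nM) was measured. Groups held 8−10 animals per treatment.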

[7] = molecular target: Cytochrome P450 3A4 (Homo sapiens, UniProt P08684); experiment: Inhibition of CYP3A4 (unknown origin); type: ADME
[8] = Clearance in rat at 1 mg/kg, iv; type: ADME, organism-based; parameters: dose 1 mg/kg, route intravenous; conditions: in vivo
Summary of the method: (§2)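 Rat pharmacokinetics were run at 1 mg/kg, given iv or by intratracheal instillation, with 2−3 animals per study.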

[9] = molecular target: Cytochrome P450 2C9 (Homo sapiens, UniProt P11712); experiment: Inhibition of CYP2C9 (unknown origin); type: ADME
[10] = Volume of distribution at steady state in rat at 1 mg/kg, iv; type: ADME, organism-based; parameters: dose 1 mg/kg, route intravenous; conditions: in vivo, read-out: Vdss
[11] = Half life in rat at 1 mg/kg, iv; type: ADME, organism-based; parameters: dose 1 mg/kg, route intravenous; conditions: in vivo; summary of the method: as §2
[12] = system: Rattus norvegicus; experiment: Apparent volume of distribution in rat at 1 mg/kg, iv; type: ADME, organism-based; parameters: dose 1 mg/kg, route intravenous; conditions: in vivo; summary of the method: as §2
[13] = system: Rattus norvegicus; experiment: Antiinflammatory activity in Sprague-Dawley rat assessed as inhibition of LPS-induced bronchoalveolar lavage neutrophils at 1 mg/ml, inhalation administered as nebulized suspension; type: functional, organism-based; summary of the method: as §1
[14] = molecular target: Cytochrome P450 2D6 (Homo sapiens, UniProt P10635); experiment: Inhibition of CYP2D6 (unknown origin); type: ADME
[15] = molecular target: Cytochrome P450 2C19 (Homo sapiens, UniProt P33261); experiment: Inhibition of CYP2C19 (unknown origin); type: ADME
[16] = molecular target: T1, Cytochrome P450 1A2 (Homo sapiens, UniProt P05177); experiment: Inhibition of CYP1A2 (unknown origin); type: ADME
T1 sequence (P05177 whole entry): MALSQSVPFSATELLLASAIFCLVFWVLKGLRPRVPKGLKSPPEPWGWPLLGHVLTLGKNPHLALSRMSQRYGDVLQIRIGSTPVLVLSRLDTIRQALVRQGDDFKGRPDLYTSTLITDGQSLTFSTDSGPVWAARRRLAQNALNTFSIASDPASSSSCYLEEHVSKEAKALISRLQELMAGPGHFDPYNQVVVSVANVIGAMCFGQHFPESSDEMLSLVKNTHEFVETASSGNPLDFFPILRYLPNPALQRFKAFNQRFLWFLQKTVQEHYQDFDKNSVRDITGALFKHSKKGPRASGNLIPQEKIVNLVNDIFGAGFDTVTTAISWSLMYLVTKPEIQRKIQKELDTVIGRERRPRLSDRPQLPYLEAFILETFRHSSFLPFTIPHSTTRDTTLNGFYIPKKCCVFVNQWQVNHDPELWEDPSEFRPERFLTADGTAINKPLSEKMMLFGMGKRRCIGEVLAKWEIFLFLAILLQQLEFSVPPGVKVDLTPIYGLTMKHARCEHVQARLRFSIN

Chain of 3',5'-cyclic-AMP phosphodiesterase 4B (Q07343 whole entry): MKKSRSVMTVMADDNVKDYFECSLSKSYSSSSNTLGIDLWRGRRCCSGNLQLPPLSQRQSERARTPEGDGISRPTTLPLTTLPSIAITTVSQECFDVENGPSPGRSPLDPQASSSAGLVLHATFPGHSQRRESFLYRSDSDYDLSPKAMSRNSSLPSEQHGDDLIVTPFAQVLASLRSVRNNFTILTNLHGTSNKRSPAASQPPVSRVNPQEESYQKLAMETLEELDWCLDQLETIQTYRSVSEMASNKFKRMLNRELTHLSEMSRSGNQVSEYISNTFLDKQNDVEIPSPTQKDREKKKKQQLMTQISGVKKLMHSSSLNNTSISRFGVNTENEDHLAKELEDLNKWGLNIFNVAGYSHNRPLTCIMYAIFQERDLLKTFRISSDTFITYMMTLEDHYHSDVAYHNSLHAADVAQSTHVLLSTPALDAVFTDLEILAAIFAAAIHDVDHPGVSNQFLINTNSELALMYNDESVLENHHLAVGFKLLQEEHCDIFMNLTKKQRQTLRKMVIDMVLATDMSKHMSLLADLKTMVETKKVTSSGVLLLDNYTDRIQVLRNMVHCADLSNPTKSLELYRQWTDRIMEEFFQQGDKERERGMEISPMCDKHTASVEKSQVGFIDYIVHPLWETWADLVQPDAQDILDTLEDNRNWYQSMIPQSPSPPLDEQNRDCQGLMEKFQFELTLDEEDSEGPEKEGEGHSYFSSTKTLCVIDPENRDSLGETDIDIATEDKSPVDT
Chain of Cytochrome P450 3A4 (P08684 whole entry): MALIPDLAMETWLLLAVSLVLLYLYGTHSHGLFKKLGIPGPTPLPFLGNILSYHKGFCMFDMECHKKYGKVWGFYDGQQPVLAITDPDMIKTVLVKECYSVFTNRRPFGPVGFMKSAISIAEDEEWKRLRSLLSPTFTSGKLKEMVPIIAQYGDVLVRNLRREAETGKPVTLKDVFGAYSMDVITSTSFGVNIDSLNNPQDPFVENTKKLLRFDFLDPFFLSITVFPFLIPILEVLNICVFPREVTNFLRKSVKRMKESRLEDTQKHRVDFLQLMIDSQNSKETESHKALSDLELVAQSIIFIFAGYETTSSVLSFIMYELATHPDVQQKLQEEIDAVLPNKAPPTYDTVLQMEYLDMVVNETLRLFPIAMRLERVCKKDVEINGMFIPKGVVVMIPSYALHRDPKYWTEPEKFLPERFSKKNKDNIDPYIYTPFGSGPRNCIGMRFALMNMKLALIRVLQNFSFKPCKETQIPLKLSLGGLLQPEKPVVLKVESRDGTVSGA
Chain of Cytochrome P450 2C9 (P11712 whole entry): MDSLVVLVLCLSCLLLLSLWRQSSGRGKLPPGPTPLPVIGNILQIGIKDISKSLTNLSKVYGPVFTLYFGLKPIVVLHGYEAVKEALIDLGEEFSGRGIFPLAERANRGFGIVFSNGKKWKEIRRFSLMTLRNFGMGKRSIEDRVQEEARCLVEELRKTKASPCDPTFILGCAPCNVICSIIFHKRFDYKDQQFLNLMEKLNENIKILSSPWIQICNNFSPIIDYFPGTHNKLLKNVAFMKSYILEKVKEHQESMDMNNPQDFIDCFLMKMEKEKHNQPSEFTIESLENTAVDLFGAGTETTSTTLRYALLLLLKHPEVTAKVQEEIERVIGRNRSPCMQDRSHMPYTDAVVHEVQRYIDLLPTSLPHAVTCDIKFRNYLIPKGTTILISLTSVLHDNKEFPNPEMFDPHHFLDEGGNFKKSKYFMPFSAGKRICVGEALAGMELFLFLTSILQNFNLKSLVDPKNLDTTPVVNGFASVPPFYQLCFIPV
Chain of Cytochrome P450 2D6 (P10635 whole entry): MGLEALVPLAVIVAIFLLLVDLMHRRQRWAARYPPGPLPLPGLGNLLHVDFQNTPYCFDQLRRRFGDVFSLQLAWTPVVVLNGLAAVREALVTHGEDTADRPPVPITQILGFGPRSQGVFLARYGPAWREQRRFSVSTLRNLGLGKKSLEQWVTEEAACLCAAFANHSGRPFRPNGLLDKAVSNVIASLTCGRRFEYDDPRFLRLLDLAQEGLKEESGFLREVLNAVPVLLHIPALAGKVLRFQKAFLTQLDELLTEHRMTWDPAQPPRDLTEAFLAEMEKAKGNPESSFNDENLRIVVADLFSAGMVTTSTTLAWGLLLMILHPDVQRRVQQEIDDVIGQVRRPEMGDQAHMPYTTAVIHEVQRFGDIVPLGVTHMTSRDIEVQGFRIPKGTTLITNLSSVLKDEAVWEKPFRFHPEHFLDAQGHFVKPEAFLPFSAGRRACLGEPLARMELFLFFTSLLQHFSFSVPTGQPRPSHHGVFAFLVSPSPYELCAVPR
Chain of Cytochrome P450 2C19 (P33261 whole entry): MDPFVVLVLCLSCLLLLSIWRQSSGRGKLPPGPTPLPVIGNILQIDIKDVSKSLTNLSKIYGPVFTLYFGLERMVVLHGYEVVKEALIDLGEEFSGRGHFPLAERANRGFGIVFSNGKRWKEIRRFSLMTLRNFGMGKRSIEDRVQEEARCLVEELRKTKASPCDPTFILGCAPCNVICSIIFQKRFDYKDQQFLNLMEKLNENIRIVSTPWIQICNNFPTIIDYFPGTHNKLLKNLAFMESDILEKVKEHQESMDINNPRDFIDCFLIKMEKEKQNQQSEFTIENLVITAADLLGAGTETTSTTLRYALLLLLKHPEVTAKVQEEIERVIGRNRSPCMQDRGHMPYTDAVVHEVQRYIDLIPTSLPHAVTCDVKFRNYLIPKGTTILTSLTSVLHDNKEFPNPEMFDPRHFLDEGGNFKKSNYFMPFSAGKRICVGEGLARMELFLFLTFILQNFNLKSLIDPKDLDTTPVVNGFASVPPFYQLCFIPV

For `CN(C)Cc1cc(O)ccc1-c1cccc(Oc2ncc(F)cc2C(=O)N[C@H]2CC[C@@H](NC(=O)c3cccc4ocnc34)CC2)c1`, the IC50 [1] was 0.316 nM.
For `Cc1csc(C(=O)N[C@H]2CC[C@@H](NC(=O)c3cc(F)cnc3Oc3cccc(-c4ccc(CN5C[C@@H](C)N[C@@H](C)C5)cc4CN4CCOCC4)c3)CC2)n1.O=C(O)C(F)(F)F`, the solubility [2] was > 1400 µM.
`Cc1cc(C(=O)N[C@H]2CC[C@@H](NC(=O)c3cc(F)cnc3Oc3cccc(-c4ccc(O)c(CN5C[C@@H](C)N[C@@H](C)C5)c4)c3)CC2)nn1C` showed a solubility [2] of 970 µM (≈ 650 µg/mL), a fraction unbound [3] of 0.16 and a logD [4] of 2.3. The IC50 [5] was 0.0316 nM.
`Cc1cc(C(=O)N[C@H]2CC[C@@H](NC(=O)c3cc(F)cnc3Oc3cccc(-c4ccc(CN5C[C@@H](C)N[C@@H](C)C5)cc4)c3)CC2)nn1C` showed a solubility [2] of 1300 µM (≈ 850 µg/mL), a fraction unbound [3] of 0.11 and a logD [4] of 2.4. The IC50 [5] was 0.1 nM.
In the case of `C[C@@H]1CN(Cc2ccc(-c3cccc(Oc4ncc(F)cc4C(=O)N[C@H]4CC[C@@H](NC(=O)c5cc6ccccn6n5)CC4)c3)cc2)C[C@H](C)N1`, the solubility [2] is reported as 580 µM (≈ 392 µg/mL), the inhibition [6] is reported as “Active” and the IC50 [7] is reported as 398 nM. For the same compound, the clearance [8] was 58 mL/min/kg, the IC50 [9] was > 1000 nM and the Vd [10] was 13 L/kg. It also gave a fraction unbound [3] of 0.045, a logD [4] of 2.7 and an IC50 [5] of 0.0794 nM. It also gave a half-life [11] of 5.8 h and a Vz/F [12] of 30 L/kg.
`CN(C)Cc1cc(O)ccc1-c1cccc(Oc2ncc(F)cc2C(=O)N[C@H]2CC[C@@H](NC(=O)c3cccc4oc(=O)[nH]c34)CC2)c1` gave an IC50 [1] of 20 nM.
For `Cc1cc(C(=O)N[C@H]2CC[C@@H](NC(=O)c3cc(F)cnc3Oc3cccc(-c4cc(O)cc(CN5C[C@@H](C)N[C@@H](C)C5)c4)c3)CC2)nn1C`, the solubility [2] was > 1500 µM, the fraction unbound [3] was 0.35 and the logD [4] was 2.2. For the same compound, the IC50 [5] was 0.398 nM.
In the case of `Cc1cccc2nc(C(=O)N[C@H]3CC[C@@H](NC(=O)c4cc(F)cnc4Oc4cccc(-c5ccc(CN6CCC(N7CCCC7)CC6)cc5)c4)CC3)cn12`, the solubility [2] is reported as > 1400 µM, the IC50 [7] is reported as > 1000 nM and the clearance [8] is reported as 79 mL/min/kg. For the same compound, the IC50 [1] was 0.0398 nM, the IC50 [9] was > 1000 nM and the inhibition [13] was “Active”. For the same compound, the Vd [10] was 60 L/kg, the fraction unbound [3] was 0.02 and the logD [4] was 3.2. The IC50 [5] was 0.251 nM, the IC50 [14] was > 1000 nM and the IC50 [15] was > 1000 nM. The IC50 [16] was > 1000 nM, the half-life [11] was 12 h and the Vz/F [12] was 80 L/kg.
For `O=C(N[C@H]1CC[C@@H](NC(=O)c2nc3ccccc3[nH]c2=O)CC1)c1cc(F)cnc1Oc1cccc(-c2ccc(O)cc2CN2CCOCC2)c1`, the IC50 [1] was 0.316 nM.
In the case of `Cc1cc(C(=O)N[C@H]2CC[C@@H](NC(=O)c3cc(F)cnc3Oc3cccc(-c4cccc(CN5C[C@@H](C)N[C@@H](C)C5)c4O)c3)CC2)nn1C`, the solubility [2] is reported as 470 µM (≈ 315 µg/mL), the fraction unbound [3] is reported as 0.091 and the logD [4] is reported as 2.8. For the same compound, the IC50 [5] was 3.16 nM.
In the case of `Cc1cc(C(=O)N[C@H]2CC[C@@H](NC(=O)c3cc(F)cnc3Oc3cccc(-c4cccc(CN5C[C@@H](C)N[C@@H](C)C5)c4)c3)CC2)nn1C`, the solubility [2] is reported as > 1500 µM, the fraction unbound [3] is reported as 0.18 and the logD [4] is reported as 2.1. It also gave an IC50 [5] of 0.0794 nM.
